Measured values published in ChEMBL document CHEMBL4196123, “Discovery of an Orally Bioavailable Dual PI3K/mTOR Inhibitor Based on Sulfonyl-Substituted Morpholinopyrimidines” (ACS Med Chem Lett, 2018).
Activity calls are given as the source filed them. The rule behind the calls is not given here.

Columns and labels:
[1] = biological target: PI3-kinase p110-alpha/p85-alpha (Homo sapiens, UniProt P42336); assay: Inhibition of recombinant human full length N-terminal His-tagged p110alpha/p85alpha expressed in baculovirus expression system using PIP2 as substrate measured after 1 hr by Alexa633 Tracer-based fluorescence polarization assay
Outline: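 PI3Kα enzyme inhibition; IC50 is the mean of duplicate measurements.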

MCF7 = assay: Antiproliferative activity against human MCF7 cells harboring PIK3CA E545K mutant after 72 hrs by MTT assay; type: functional, cell-based; settings: MCF7, 72 h
[2] = Inhibition of PI3K in human PC3 cells assessed as reduction in AKT phosphorylation at Ser473 measured after 2 hrs by fluorescence assay; type: cell-based; settings: PC-3, 2 h
T47D = assay: Antiproliferative activity against human T47D cells harboring PI3KCA H1047R mutant after 72 hrs by MTT assay; type: functional, cell-based
[3] = Intrinsic clearance in mouse liver microsomes at […] pretreated up to 45 mins followed by NADPH addition and measured by LC-MS/MS analysis; type: ADME, microsome; settings: read-out: CLH
[4] = Intrinsic clearance in human liver microsomes at […] pretreated up to 45 mins followed by NADPH addition and measured by LC-MS/MS analysis; type: ADME, microsome; settings: read-out: CLH
[5] = biological target: Serine/threonine-protein kinase ATR (Homo sapiens) (UniProt Q13535); assay: Inhibition of ATR in human HT-29 cells assessed as reduction in camptothecin-induced Chk1 phosphorylation at Ser345 residue up to 10 uM pretreated for 1 hr followed by camptothecin addition; type: cell-based
Outline: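 HT-29 cells were pretreated with compound for 1 h, then exposed to camptothecin to induce DNA damage. ATR activity was read as phosphorylation of its substrate Chk1, with total Chk1 and β-actin as internal controls. […] served as reference inhibitor.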

[6] = biological target: PI3-kinase p110-delta/p85-alpha (Homo sapiens, UniProt O00329); assay: Inhibition of recombinant human full-length N-terminal His6-tagged p110delta/recombinant human full length p85alpha expressed in baculovirus infected Sf21 insect cells using PIP2 as substrate measured after 1 hr by Alexa633 Tracer-based fluorescence polarization assay
PI3K p110 beta/p85 alpha = PI3K p110 beta/p85 alpha (Homo sapiens, UniProt P42338); assay: Inhibition of recombinant human full-length N-terminal His6-tagged p110beta/recombinant human full length p85alpha expressed in baculovirus infected Sf21 insect cells using PIP2 as substrate measured after 1 hr by Alexa633 Tracer-based fluorescence polarization assay
[7] = biological target: Serine/threonine-protein kinase mTOR (Homo sapiens, UniProt P42345); assay: Inhibition of recombinant human GST-tagged mTOR catalytic domain (1360 to 2549 residues) expressed in baculovirus expression system using GFP-4EBP1 as substrate measured after 1 hr by Lathascreen method
HUVEC = assay: Cytotoxicity against HUVEC after 72 hrs by MTT assay; type: cell-based; settings: Homo sapiens
HT-29 [8] = assay: Antitumor activity against human HT-29 cells harboring PIK3CA P449T mutant xenografted in Balb/c nu/nu mouse assessed as tumor growth inhibition at 30 mg/kg, po administered daily via gavage for 27 days relative to control; type: functional; settings: HT-29, po, 648 h, read-out: TGI
Outline: (§1)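 Balb/c nu/nu mice carrying HT-29 xenografts were dosed by daily oral gavage for 27 days, starting when mean tumor size was about 240 mm³; vehicle group as control. Tumor volume estimated over time, and TGI calculated after 27 days. Mean ± SEM, n = 6. Dunnett's multiple comparison test.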

HT-29 [9] = assay: Cell cycle arrest in human HT-29 cells assessed as accumulation at G2/M phase at 0.111 to 3 uM after 24 hrs by propidium iodide staining based flow cytometry; type: functional
Mus musculus = assay: Toxicity in Balb/c nu/nu mouse xenografted with human HT-29 cells harboring PIK3CA P449T mutant assessed as body weight loss at 60 mg/kg, po administered daily via gavage for 10 days relative to control; settings: in vivo, 240 h
HT-29 [10] = assay: Antitumor activity against human HT-29 cells harboring PIK3CA P449T mutant xenografted in Balb/c nu/nu mouse assessed as tumor growth inhibition at 15 mg/kg, po administered daily via gavage for 27 days relative to control; type: functional; settings: HT-29, po, 648 h, read-out: TGI; outline: as §1

Chain of PI3-kinase p110-alpha/p85-alpha (P27986 whole entry): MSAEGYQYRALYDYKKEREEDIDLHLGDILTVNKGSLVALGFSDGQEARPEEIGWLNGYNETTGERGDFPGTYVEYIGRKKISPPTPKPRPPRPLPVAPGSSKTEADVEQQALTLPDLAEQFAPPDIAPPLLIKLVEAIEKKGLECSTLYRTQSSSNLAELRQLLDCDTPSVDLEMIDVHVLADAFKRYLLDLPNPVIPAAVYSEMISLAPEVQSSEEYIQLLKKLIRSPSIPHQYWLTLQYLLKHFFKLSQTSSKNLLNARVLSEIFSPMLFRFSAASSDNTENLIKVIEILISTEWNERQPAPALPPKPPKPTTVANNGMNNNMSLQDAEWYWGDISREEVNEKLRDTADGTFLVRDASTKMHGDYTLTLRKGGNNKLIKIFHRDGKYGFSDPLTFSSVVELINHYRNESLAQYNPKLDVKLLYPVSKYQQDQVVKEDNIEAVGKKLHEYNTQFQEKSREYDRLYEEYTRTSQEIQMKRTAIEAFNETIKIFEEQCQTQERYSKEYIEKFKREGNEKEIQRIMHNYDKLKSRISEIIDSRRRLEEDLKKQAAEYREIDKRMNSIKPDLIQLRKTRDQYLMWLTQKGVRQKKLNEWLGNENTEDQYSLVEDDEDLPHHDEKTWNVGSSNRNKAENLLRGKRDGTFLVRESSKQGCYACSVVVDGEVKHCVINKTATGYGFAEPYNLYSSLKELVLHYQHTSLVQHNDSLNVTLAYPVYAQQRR
Chain of PI3-kinase p110-alpha/p85-alpha (P42336 whole entry): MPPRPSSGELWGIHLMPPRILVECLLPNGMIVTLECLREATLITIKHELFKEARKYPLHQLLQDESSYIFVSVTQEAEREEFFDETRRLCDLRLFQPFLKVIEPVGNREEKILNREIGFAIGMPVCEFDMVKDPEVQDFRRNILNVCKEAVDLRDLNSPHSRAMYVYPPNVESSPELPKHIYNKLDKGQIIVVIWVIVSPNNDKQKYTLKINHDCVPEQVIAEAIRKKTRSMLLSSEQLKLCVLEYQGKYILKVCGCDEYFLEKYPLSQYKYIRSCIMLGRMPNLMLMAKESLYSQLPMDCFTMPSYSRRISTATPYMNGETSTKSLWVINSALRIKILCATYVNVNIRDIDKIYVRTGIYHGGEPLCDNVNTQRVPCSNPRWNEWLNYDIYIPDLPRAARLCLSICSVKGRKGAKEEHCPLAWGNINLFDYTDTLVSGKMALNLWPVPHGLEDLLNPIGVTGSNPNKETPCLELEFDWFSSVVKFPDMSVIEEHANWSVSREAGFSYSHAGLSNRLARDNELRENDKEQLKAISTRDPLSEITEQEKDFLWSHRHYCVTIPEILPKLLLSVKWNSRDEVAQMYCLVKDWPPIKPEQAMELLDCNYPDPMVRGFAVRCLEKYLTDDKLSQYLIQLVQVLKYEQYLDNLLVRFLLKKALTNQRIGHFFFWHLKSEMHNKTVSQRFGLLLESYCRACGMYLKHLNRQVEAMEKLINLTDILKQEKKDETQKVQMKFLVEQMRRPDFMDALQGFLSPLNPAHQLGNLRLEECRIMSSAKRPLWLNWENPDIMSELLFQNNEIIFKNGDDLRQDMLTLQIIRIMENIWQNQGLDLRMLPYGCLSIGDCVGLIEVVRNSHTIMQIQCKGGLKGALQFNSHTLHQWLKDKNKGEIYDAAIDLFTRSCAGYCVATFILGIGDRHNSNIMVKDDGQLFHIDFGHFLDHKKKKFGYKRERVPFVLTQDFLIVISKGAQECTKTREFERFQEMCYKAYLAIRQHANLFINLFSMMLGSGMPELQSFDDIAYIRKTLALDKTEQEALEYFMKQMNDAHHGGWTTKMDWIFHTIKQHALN
Chain of Serine/threonine-protein kinase ATR (Homo sapiens) (Q13535 whole entry, looked up): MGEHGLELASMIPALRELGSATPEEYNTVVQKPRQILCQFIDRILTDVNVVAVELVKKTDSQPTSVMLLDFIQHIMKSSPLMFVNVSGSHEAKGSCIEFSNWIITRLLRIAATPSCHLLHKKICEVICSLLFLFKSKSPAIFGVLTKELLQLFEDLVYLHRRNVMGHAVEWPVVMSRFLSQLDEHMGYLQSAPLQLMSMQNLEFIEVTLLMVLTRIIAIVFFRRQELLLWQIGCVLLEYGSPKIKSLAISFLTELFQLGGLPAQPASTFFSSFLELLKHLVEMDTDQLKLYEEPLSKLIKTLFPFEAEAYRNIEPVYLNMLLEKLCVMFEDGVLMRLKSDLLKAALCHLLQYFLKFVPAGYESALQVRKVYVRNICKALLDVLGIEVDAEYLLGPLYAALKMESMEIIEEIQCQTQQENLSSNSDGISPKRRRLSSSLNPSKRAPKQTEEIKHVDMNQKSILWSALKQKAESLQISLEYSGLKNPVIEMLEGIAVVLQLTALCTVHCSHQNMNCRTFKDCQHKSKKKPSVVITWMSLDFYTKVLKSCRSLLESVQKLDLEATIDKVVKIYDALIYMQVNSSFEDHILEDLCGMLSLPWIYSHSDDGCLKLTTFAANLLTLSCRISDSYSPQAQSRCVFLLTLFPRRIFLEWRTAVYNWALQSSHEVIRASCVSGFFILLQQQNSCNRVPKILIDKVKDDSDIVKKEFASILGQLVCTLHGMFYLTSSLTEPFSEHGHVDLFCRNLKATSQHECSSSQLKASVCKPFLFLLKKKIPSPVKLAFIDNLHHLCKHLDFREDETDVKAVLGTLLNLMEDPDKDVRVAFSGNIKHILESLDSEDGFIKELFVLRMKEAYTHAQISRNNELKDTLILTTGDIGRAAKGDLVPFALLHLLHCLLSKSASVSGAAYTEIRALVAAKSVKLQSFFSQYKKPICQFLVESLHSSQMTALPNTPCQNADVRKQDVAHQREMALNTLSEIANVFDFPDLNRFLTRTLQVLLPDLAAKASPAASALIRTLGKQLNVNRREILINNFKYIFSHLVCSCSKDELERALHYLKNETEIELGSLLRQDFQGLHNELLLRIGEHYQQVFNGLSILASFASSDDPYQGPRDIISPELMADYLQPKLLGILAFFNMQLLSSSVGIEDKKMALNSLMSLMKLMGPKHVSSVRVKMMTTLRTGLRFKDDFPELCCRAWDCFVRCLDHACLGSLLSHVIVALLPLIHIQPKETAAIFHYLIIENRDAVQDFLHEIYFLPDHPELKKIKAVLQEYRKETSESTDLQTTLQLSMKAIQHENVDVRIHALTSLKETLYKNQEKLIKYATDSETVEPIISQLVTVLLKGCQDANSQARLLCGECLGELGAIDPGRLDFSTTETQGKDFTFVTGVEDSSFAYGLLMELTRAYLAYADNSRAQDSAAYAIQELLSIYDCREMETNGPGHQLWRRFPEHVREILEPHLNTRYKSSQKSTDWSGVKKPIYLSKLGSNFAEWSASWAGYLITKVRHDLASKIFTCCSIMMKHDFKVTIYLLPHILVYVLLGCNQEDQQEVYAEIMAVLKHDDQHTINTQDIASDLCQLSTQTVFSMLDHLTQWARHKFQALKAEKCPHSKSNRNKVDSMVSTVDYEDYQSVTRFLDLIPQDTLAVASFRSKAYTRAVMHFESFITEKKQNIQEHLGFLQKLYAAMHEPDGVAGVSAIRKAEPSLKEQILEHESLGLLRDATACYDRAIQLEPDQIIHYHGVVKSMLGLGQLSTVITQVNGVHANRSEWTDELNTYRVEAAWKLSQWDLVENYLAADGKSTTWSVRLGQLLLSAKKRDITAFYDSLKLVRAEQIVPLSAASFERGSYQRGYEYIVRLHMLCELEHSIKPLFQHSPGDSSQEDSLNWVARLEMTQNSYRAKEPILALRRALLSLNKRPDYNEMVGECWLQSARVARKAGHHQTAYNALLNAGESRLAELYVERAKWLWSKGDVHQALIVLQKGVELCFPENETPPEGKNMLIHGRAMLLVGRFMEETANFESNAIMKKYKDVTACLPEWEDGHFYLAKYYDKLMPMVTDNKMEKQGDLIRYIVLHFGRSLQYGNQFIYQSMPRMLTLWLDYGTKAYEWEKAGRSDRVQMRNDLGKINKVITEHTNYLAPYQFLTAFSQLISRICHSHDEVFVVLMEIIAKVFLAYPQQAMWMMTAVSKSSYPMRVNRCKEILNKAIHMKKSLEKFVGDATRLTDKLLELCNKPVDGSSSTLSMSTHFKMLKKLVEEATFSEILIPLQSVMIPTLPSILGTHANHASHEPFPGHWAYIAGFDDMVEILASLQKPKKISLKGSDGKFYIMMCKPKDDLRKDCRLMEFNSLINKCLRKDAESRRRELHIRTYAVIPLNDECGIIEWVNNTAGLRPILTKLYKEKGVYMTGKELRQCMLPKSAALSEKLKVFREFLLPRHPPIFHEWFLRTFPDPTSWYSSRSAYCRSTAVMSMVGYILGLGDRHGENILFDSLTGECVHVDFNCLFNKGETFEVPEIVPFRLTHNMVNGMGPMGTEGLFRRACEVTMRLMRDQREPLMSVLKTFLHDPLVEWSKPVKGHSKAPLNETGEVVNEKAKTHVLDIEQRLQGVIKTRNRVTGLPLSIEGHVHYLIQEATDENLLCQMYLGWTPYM

| IC50 [1] | IC50 (MCF7) | IC50 [2] | IC50 (T47D) | Structure (SMILES) | other results |
| --- | --- | --- | --- | --- | --- |
| 321 nM |  |  |  | CS(=O)(=O)C1(c2cc(-c3cnc(N)cc3C(F)(F)F)nc(N3CCOCC3)n2)CCCCC1 |  |
|  | 295 nM | 301 nM | 225 nM | CCS(=O)(=O)C1(c2cc(-c3cnc(N)cc3C(F)(F)F)nc(N3CCOCC3)n2)CC1 |  |
| 6 nM | 78 nM | 184 nM | 93 nM | C[C@H]1COCCN1c1nc(-c2cnc(N)cc2C(F)(F)F)cc(C2(S(C)(=O)=O)CCC2)n1 |  |
|  | 513 nM | 668 nM | 324 nM | Nc1cc(C(F)(F)F)c(-c2cc(C3(S(=O)(=O)c4ccccc4)CC3)nc(N3CCOCC3)n2)cn1 |  |
| 223 nM |  |  |  | C[C@@H]1COCCN1c1nc(-c2cnc(N)cc2C(F)(F)F)cc(C2(S(C)(=O)=O)CC2)n1 |  |
| 25 nM | 408 nM | 846 nM | 513 nM | CS(=O)(=O)C(F)(F)c1cc(-c2cnc(N)cc2C(F)(F)F)nc(N2CCOCC2)n1 |  |
| 58 nM | 437 nM | 430 nM | 160 nM | CC(C)S(=O)(=O)C1(c2cc(-c3cnc(N)cc3C(F)(F)F)nc(N3CCOCC3)n2)CC1 |  |
| 9 to 16 nM | 112 nM | 546 nM | 129 nM | C[C@H]1COCCN1c1nc(-c2cnc(N)cc2C(F)(F)F)cc(C2(S(C)(=O)=O)CC2)n1 | inhibition [5]: inactive; IC50 [6]: 197 nM; IC50 (PI3K p110 beta/p85 alpha): 264 nM; IC50 [7]: 2120 nM |
|  | 340 nM | 384 nM | 218 nM | CS(=O)(=O)C1(c2cc(-c3cnc(N)cc3C(F)(F)F)nc(N3CCOCC3)n2)CCCC1 |  |
| 41 nM | 27 nM | 369 nM | 62 nM | CS(=O)(=O)C1(c2cc(-c3cnc(N)cc3F)nc(N3CCOCC3)n2)CC1 | CLint scaled [3]: 40 to 140 mL/min/kg; CLint scaled [4]: 5 to 16 mL/min/kg |
| 22 nM | 159 nM | 674 nM | 139 nM | C[C@H]1COCCN1c1nc(-c2cnc(N)cc2C(F)(F)F)cc(C2(S(C)(=O)=O)CCCC2)n1 |  |
| 14 nM | 286 nM | 606 nM | 242 nM | Nc1cc(C(F)(F)F)c(-c2cc(C3(S(=O)(=O)c4cccc(F)c4)CC3)nc(N3CCOCC3)n2)cn1 |  |
|  | 1510 nM | 3010 nM | 1670 nM | CS(=O)(=O)Cc1cc(-c2cnc(N)cc2C(F)(F)F)nc(N2CCOCC2)n1 | inhibition [5]: inactive; IC50 [7]: 14000 nM |
| 56 nM | 1140 nM | 2450 nM | 1160 nM | CS(=O)(=O)C(F)c1cc(-c2cnc(N)cc2C(F)(F)F)nc(N2CCOCC2)n1 (configuration not stated) |  |
| 15 nM | 134 nM | 248 nM | 138 nM | CS(=O)(=O)C1(c2cc(-c3cnc(N)cc3C(F)(F)F)nc(N3CCOCC3)n2)CCC1 |  |

Continued, molecule first:

| Structure (SMILES) | IC50 [1] | IC50 (MCF7) | IC50 [2] | IC50 (T47D) | other results |
| --- | --- | --- | --- | --- | --- |
| CC(C)C(c1cc(-c2cnc(N)cc2C(F)(F)F)nc(N2CCOCC2)n1)S(C)(=O)=O (configuration not stated) | 218 nM |  |  |  |  |
| CC(C)(c1cc(-c2cnc(N)cc2F)nc(N2CCOCC2)n1)S(C)(=O)=O | 66 nM | 104 nM | 215 nM | 123 nM | CLint scaled [3]: 40 to 140 mL/min/kg; CLint scaled [4]: 5 to 16 mL/min/kg |
| Nc1cc(C(F)(F)F)c(-c2cc(C3(S(=O)(=O)c4ccc(F)cc4)CC3)nc(N3CCOCC3)n2)cn1 | 57 nM | 572 nM | 1280 nM | 619 nM |  |
| CC(C)(c1cc(-c2cnc(N)cc2C(F)(F)F)nc(N2CCOCC2)n1)S(C)(=O)=O |  | 224 nM | 312 nM | 58 nM |  |
| Nc1cc(C(F)(F)F)c(-c2cc(C3(S(=O)(=O)c4ccccc4F)CC3)nc(N3CCOCC3)n2)cn1 | 7 nM | 184 nM | 367 nM | 129 nM |  |
| Nc1cc(C(F)(F)F)c(-c2cc(N3CCOCC3)nc(N3CCOCC3)n2)cn1 [BUPARLISIB] |  | 206 nM | 365 nM | 286 nM | inhibition [5]: inactive; CLint scaled [3]: 151 mL/min/kg; IC50 (HUVEC): 886 nM; inhibition in vivo at 30 mg/kg (HT-29 [8]): 55.7%; Activity (HT-29 [9]): Active; CLint scaled [4]: 10.9 mL/min/kg; Activity (Mus musculus): > 25%; inhibition in vivo at 15 mg/kg (HT-29 [10]): 39.4% |
| CS(=O)(=O)C1(c2cc(-c3cnc(N)cc3C(F)(F)F)nc(N3CCOCC3)n2)CC1 |  |  |  |  | inhibition [5]: inactive; CLint scaled [3]: 185 mL/min/kg; CLint scaled [4]: 9.86 mL/min/kg; IC50 [7]: 1680 nM |
| C[C@H]1COCCN1c1nc(-c2cnc(N)cc2C(F)(F)F)cc(C(C)(C)S(C)(=O)=O)n1 |  | 214 nM | 306 nM | 175 nM |  |
| CC(C)(c1cc(-c2cnc(N)cc2C(F)(F)F)nc(N2CCOCC2)n1)S(=O)(=O)c1ccccc1 | 9 nM | 897 nM | 1550 nM | 478 nM |  |
| CCS(=O)(=O)C(C)(C)c1cc(-c2cnc(N)cc2C(F)(F)F)nc(N2CCOCC2)n1 | 40 nM | 512 nM | 947 nM | 552 nM |  |
| C[C@H]1COCCN1c1nc(-c2cnc(N)cc2F)cc(C(C)(C)S(C)(=O)=O)n1 | 20 nM | 15 nM | 121 nM | 33 nM | CLint scaled [3]: 40 to 140 mL/min/kg; CLint scaled [4]: 5 to 16 mL/min/kg |
| CC(C)S(=O)(=O)C(C)(C)c1cc(-c2cnc(N)cc2C(F)(F)F)nc(N2CCOCC2)n1 | 65 nM | 599 nM | 1180 nM | 1060 nM |  |
